Assay results pooled from the literature.
Compare with care: the assays were run in different laboratories. pIC50, pKd, pKi: −log10 of the molar value.
PFF0160c: Dihydroorotate dehydrogenase (quinone), mitochondrial (PFF0160c, Plasmodium falciparum, UniProt Q08210)
SIGMAR1: Sigma non-opioid intracellular receptor 1 (SIGMAR1, Homo sapiens, UniProt Q99720)
Nectin-4: Nectin-4 (Homo sapiens, UniProt Q96NY8)
Oprm1: Mu-type opioid receptor (Oprm1, Mus musculus, UniProt P42866)

Structure (SMILES) | target | read-out | mode | technique | quantity | result
Cc1noc(-c2cccs2)c1C(=O)NCCc1cccc(Cl)c1 | PFF0160c | enzyme activity | inhibitor | absorbance | pIC50 | 6.16
COc1cc2nc(N3CCCN(C)CC3)nc(NC3CCN(Cc4ccccc4)CC3)c2cc1OC | SIGMAR1 | ligand displacement |  | radioligand | pKi | < 5.00
CCCC[C@@H]1NC(=O)[C@H](Cc2ccc(O)cc2)NC(=O)[C@@H]2CCCN2C(=O)[C@H](CC(=O)O)NC(=O)[C@H](C)NC(=O)[C@H](Cc2ccccc2)NC(=O)[C@@H]2CSCCC(=O)N3CN(CN(C3)C(=O)CCSC[C@@H](C(=O)N[C@@H](CNC(=O)CCc3cn(CCOCCOCCOCCOCCOCCOCCOCCOCCOCCOCCOCCOCCOCCOCCOCCOCCOCCOCCOCCOCCOCCOCCOCCNC(=O)N[C@H]4CSCCC(=O)N5CN6CN(C5)C(=O)CCSC[C@H](NC(=O)[C@@H](CC(=O)O)NC(=O)[C@H](Cc5cccc7ccccc57)NC(=O)[C@@H]5CCCN5C4=O)C(=O)N[C@@H](CCSC)C(=O)N[C@@H](CCCCNC(=N)N)C(=O)N[C@@H](CC(=O)O)C(=O)N[C@@H](Cc4c[nH]c5ccccc45)C(=O)N[C@@H](CO)C(=O)N[C@@H]([C@@H](C)O)C(=O)N4CCC[C@H]4C(=O)N4C[C@H](O)C[C@H]4C(=O)N[C@@H](Cc4c[nH]c5ccccc45)C(=O)N[C@H](C(N)=O)CSCCC6=O)nn3)C(N)=O)NC1=O)C(=O)CCSC[C@H](NC(=O)[C@H](C)NC(C)=O)C(=O)N[C@@H]([C@@H](C)CC)C(=O)N[C@@H](CCC(=O)O)C(=O)N[C@@H](CCC(=O)O)C(=O)NCC(=O)N[C@@H](CCC(N)=O)C(=O)N[C@@H](Cc1ccc(O)cc1)C(=O)N2 | Nectin-4 | binding |  | SPR | pKd | 8.74
COc1ccc(CN2CCN(Cc3ccccc3)CC2)cc1 | SIGMAR1 | ligand displacement |  | radioligand | pKi | 7.86
CCCC[C@@H]1NC(=O)[C@H](Cc2ccc(O)cc2)NC(=O)[C@@H]2CCCN2C(=O)[C@H](CC(=O)O)NC(=O)[C@H](C)NC(=O)[C@H](Cc2ccccc2)NC(=O)[C@@H]2CSCCC(=O)N3CN(CN(C3)C(=O)CCSC[C@@H](C(=O)N[C@@H](C)C(N)=O)NC1=O)C(=O)CCSC[C@H](NC(C)=O)C(=O)N[C@@H](CC(C)(C)C)C(=O)N1CCC[C@H]1C(=O)N[C@@H](CCC(=O)O)C(=O)N[C@H](CCCCNC(=O)CCc1cn(CCOCCOCCOCCOCCOCCC(=O)NCCCC[C@H]3NC(=O)[C@H](Cc4cccc5ccccc45)NC(=O)[C@@H]4CCCN4C(=O)[C@@H](NC(C)=O)CSCCC(=O)N4CN5CN(C4)C(=O)CCSC[C@H](NC3=O)C(=O)N[C@@H](CCSC)C(=O)N[C@@H](CCCCNC(=N)N)C(=O)N[C@@H](CCC(=O)O)C(=O)N[C@@H](Cc3c[nH]c4ccccc34)C(=O)N[C@@H](CO)C(=O)N[C@@H]([C@@H](C)O)C(=O)N3CCC[C@H]3C(=O)N3C[C@H](O)C[C@H]3C(=O)N[C@@H](Cc3c[nH]c4ccccc34)C(=O)N[C@H](C(N)=O)CSCCC5=O)nn1)C(=O)N1CCC[C@H]1C(=O)N[C@@H](Cc1ccc(O)cc1)C(=O)N2 | Nectin-4 | binding |  | SPR | pKd | 8.74
O=C(N[C@H]1C=C[C@@]2(O)[C@H]3Cc4ccc(O)c5c4[C@@]2(CCN3CC2CC2)[C@H]1O5)c1c[nH]c2cnccc12 | Oprm1 | ligand displacement |  | radioligand | pKi | 8.94
CCn1c(-c2ccccc2)cc2nnc3ccccc3c21 | PFF0160c | enzyme activity | inhibitor | absorbance | pIC50 | 6.34
O=C(N[C@@H]1C=C[C@@]2(O)[C@H]3Cc4ccc(O)c5c4[C@@]2(CCN3CC2CC2)[C@H]1O5)c1c[nH]c2ccncc12 | Oprm1 | ligand displacement |  | radioligand | pKi | 9.03
CCn1cc(C(=O)NC2CCNCC2)n(Cc2ccccc2)c1=O | Dihydroorotate dehydrogenase (quinone), mitochondrial (PFF0160c, Plasmodium falciparum, UniProt Q08210, E182D) | enzyme activity | inhibitor | absorbance | pIC50 | 5.05
O=C(N[C@@H]1C=C[C@@]2(O)[C@H]3Cc4ccc(O)c5c4[C@@]2(CCN3CC2CC2)[C@H]1O5)c1c[nH]c2ncccc12 | Oprm1 | ligand displacement |  | radioligand | pKi | 9.55
CCCC[C@@H]1NC(=O)[C@H](Cc2ccc(O)cc2)NC(=O)[C@@H]2CCCN2C(=O)[C@H](CC(=O)O)NC(=O)[C@H](C)NC(=O)[C@H](Cc2ccccc2)NC(=O)[C@@H]2CSCCC(=O)N3CN(CN(C3)C(=O)CCSC[C@@H](C(=O)N[C@@H](C)C(N)=O)NC1=O)C(=O)CCSC[C@H](NC(C)=O)C(=O)N[C@@H](CC(C)(C)C)C(=O)N1CCC[C@H]1C(=O)N[C@@H](CCC(=O)O)C(=O)N[C@H](CCCCNC(=O)CCc1cn(CCOCCOCCOCCOCCOCCC(=O)NCCCC[C@H]3NC(=O)[C@H](Cc4cccc5ccccc45)NC(=O)[C@@H]4CCCN4C(=O)[C@@H](NC(C)=O)CSCCC(=O)N4CN5CN(C4)C(=O)CCSC[C@H](NC3=O)C(=O)N[C@@H](CCSC)C(=O)N[C@@H](CCCCNC(=N)N)C(=O)N[C@@H](CC(=O)O)C(=O)N[C@@H](Cc3c[nH]c4ccccc34)C(=O)N[C@@H](CO)C(=O)N[C@@H]([C@@H](C)O)C(=O)N3CCC[C@H]3C(=O)N3C[C@H](O)C[C@H]3C(=O)N[C@@H](Cc3c[nH]c4ccccc34)C(=O)N[C@H](C(N)=O)CSCCC5=O)nn1)C(=O)N1CCC[C@H]1C(=O)N[C@@H](Cc1ccc(O)cc1)C(=O)N2 | Nectin-4 | binding |  | SPR | pKd | 8.89
